Experimental findings from ChEMBL document CHEMBL4513216, “Probing the Open Global Health Chemical Diversity Library for Multistage-Active Starting Points for Next-Generation Antimalarials” (ACS Infect Dis, 2020) are described below.

SMILES strings stand for the structures.

A short description of the data set: Toxicity liver stage against HepG2, at 10uM. The note with it: human, HepG2-A16-CD81EGFP cells; read-out: INHIBITION
It is filed as cell-based. Also noted: test concentration 10 uM, cell line HepG2-A16-CD81EGFP. A digest of the protocol: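 Uninfected HepG2-A16-CD81EGFP cells, 3 × 10^3 per well, 1536-well, plated on prespotted compound at 10 μM final, parasite-free screening media added to match infected plates; puromycin 10 μM positive, DMSO 0.5% negative; run in parallel with 48 h PbLuc assay at 37 °C, 5% CO2; viability by CellTiter-Glo luminescence, normalized to controls.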
For `Cc1nc(C2CCCN2C(=O)Cc2ccc(F)cc2)ncc1C(N)=O` (stereo unspecified), the cytotoxicity at 10 µM was -18.2%.

For the compound `O=C(CCCn1cncn1)NC1(c2cccc(Br)c2)CC1`, the cytotoxicity at 10 µM was found to be 9.57%.

For `Cn1cc(C(=O)N2CCCC(c3cc(O)n(C)n3)C2)cn1` (stereo unspecified), the cytotoxicity at 10 µM is -21.6%.

As for `O=C(c1cc[nH]n1)N1CCc2onc(COc3cccnc3)c2C1`, the cytotoxicity at 10 µM is -70.3%.

With `O=C(Cn1cc(Cl)cn1)N1CCNC1=O`, the cytotoxicity at 10 µM was -13.2%.

For `CN(Cc1ccco1)C(=O)CN1CCCC1c1cccs1` (stereo unspecified), the cytotoxicity at 10 µM was -3.62%.

On to `OC1(CNCCc2csc(-c3ccncc3)n2)CCCNC1` (stereo unspecified), for which the cytotoxicity at 10 µM is -13.2%.

As for `CN1CCCN(C(=O)NCCNc2ncccc2C#N)CC1`, the cytotoxicity at 10 µM worked out at 6.75%.

For the compound `Cc1cccc(-c2ccc(C(=O)N3CCN(C(C)C)CC3)c(=O)[nH]2)c1`, the cytotoxicity at 10 µM is -3.27%.

Consider `CN1CCN(Cc2cccnc2)C(=O)C12CCN(S(C)(=O)=O)CC2`, for which the cytotoxicity at 10 µM is 0.611%.

In the case of `COCCOCCCC(=O)N1CCC(Cc2ccccc2OC)CC1`, the cytotoxicity at 10 µM worked out at 7.28%.

Regarding `COc1cc2nc3n(c(=O)c2cc1OC)CCN(C(=O)C1CC1)CC3`, the cytotoxicity at 10 µM is -13.6%.

In the case of `Cc1c(NCc2cccnc2)cccc1C(=O)N1CCC(N(C)C)C1` (stereo unspecified), the cytotoxicity at 10 µM worked out at 14.1%.

`CC(C)(C#N)C(=O)N1CCCC(c2cc(C(F)(F)F)[nH]n2)C1` (stereo unspecified): the cytotoxicity at 10 µM is -5.67%.

Consider `CCc1nc(CN2CCC(C(=O)N(C)C)CC2)cs1`, for which the cytotoxicity at 10 µM was 3.05%.

With `COc1ccccc1N1CCC(CNS(=O)(=O)c2c(C)nn(C)c2C)C1` (stereo unspecified), the cytotoxicity at 10 µM was -21.8%.

Turning to `Cc1cc(CN2CCN(CC3CC3)[C@@H]3CS(=O)(=O)C[C@@H]32)cc(C)c1O`, the cytotoxicity at 10 µM amounted to 2.78%.

With `c1cn(Cc2nnc(C3CCN(C4CCCCC4)CC3)n2C2CC2)cn1`, the cytotoxicity at 10 µM is -6.79%.

On to `O=C(c1ccoc1)N1CCO[C@]2(CCC[C@@H]2COCc2cccnc2)C1`, for which the cytotoxicity at 10 µM stood at 6.32%.

With `CCc1nnc(CN2CCC3(CC2)Nc2ccccc2NC3=O)o1`, the cytotoxicity at 10 µM is -6.96%.

As to `CCn1cc(-c2cc(-c3cc(CN(C)C)cs3)nc(N)c2C#N)c(C)n1`, the cytotoxicity at 10 µM came to 0.184%.

For `O=C(C1CCCO1)N1CCCC2(CCN(c3cccnc3)CC2)C1` (stereo unspecified), the cytotoxicity at 10 µM came to 2.68%.

Consider `Cc1nc(C)c(-c2nnc(SCC(=O)O)n2C(C)c2ccccc2)o1` (stereo unspecified), for which the cytotoxicity at 10 µM is 4.64%.

With `Cc1cc(C)n(CCC(=O)N2CCC(Nc3cccnn3)CC2)n1`, the cytotoxicity at 10 µM was -6.36%.

Turning to `O=S(=O)(C1CC1)N1CCCn2cnc(COc3cccnc3)c2C1`, the cytotoxicity at 10 µM was 1.4%.

For `CC(=O)N1CCC(c2ncc(C(=O)Nc3ccccc3)c(C)n2)CC1`, the cytotoxicity at 10 µM is 5.91%.

Turning to `CCn1cc2c(n1)C(COCC1CC1)CN(c1ccc(C)nn1)C2` (stereo unspecified), the cytotoxicity at 10 µM was determined as 12.8%.

Take `CC(C)NC(=O)NC[C@H]1OC[C@@H](NCc2ccncc2)[C@@H]1O`: the cytotoxicity at 10 µM is -4.07%.

For `CCC(=O)N1CCCCC1c1nc(O)c2c(n1)CN(S(C)(=O)=O)CC2` (stereo unspecified), the cytotoxicity at 10 µM amounted to 5%.

Turning to `CO[C@H]1COCCN(C(=O)c2cc(C)oc2C(F)(F)F)C1`, the cytotoxicity at 10 µM is -12.1%.

As to `Cc1nc(C2CCN(C(=O)c3ccn(C)n3)CC2)c2sccn12`, the cytotoxicity at 10 µM is -4.66%.

With `O=C(COc1ccccc1NCc1ccoc1)N1CCOCC1`, the cytotoxicity at 10 µM stood at 3.61%.

As for `CCc1ccc(CNc2ccccc2CN2CCC(O)CC2)o1`, the cytotoxicity at 10 µM was found to be 4.34%.

In the case of `CNC(=O)N1CCCCC1CCNS(C)(=O)=O` (stereo unspecified), the cytotoxicity at 10 µM was -3.41%.

`CN(C)CCN1C(=O)C2(CCN(CC3CC3)CC2)c2ccccc21`: the cytotoxicity at 10 µM was -120%.

As to `CSc1ccc(C(=O)C2CCCN(C(=O)CCCn3cncn3)C2)cc1` (stereo unspecified), the cytotoxicity at 10 µM stood at 6.26%.

On to `CCN1CCCC(C)(C(=O)NCc2nncn2CCc2ccccc2)C1` (stereo unspecified), for which the cytotoxicity at 10 µM was -10.2%.

As for `Cc1cccc2c1C(=O)NC1(CCOCC1)N2`, the cytotoxicity at 10 µM is -42.3%.

As to `CN(CCNC(=O)c1ccnc(-n2ccnc2)c1)C1CC1`, the cytotoxicity at 10 µM was 3.31%.

As for `Clc1cccc(C(CNc2ncccn2)N2CCOCC2)c1` (stereo unspecified), the cytotoxicity at 10 µM was 4.55%.

With `Cc1nn(C)cc1NC(=O)CC1CCN(C(=O)Cc2ccccc2)CC1`, the cytotoxicity at 10 µM came to 1.96%.

`CCC[C@@H]1CN(C(=O)c2c(F)ccc(C)c2Cl)C[C@H]1C(=O)O`: the cytotoxicity at 10 µM was -4.39%.

`Oc1nc(N2CCOCC2)nc2c1CCN(Cc1ccc(F)cc1)CC2`: the cytotoxicity at 10 µM is -4.14%.

Take `CNCC(=O)N1CCCC(c2nccnc2Oc2cccc(F)c2)C1` (stereo unspecified): the cytotoxicity at 10 µM turned out to be 6.87%.

In the case of `O=C(Nc1ccccc1F)C1CN(C(=O)c2ccc3c(c2)OCO3)C1`, the cytotoxicity at 10 µM is -5.96%.

Take `Cc1cc2nc(C(C)C)cc(N(C)CC3CCCN3C)n2n1` (stereo unspecified): the cytotoxicity at 10 µM is 8.49%.

With `OCCN1CCCC(c2nccnc2Oc2ccccc2)C1` (stereo unspecified), the cytotoxicity at 10 µM is -25.5%.

As to `CN(C)CC(=O)N1CCCC2(CCN(c3ccccc3)C2=O)C1` (stereo unspecified), the cytotoxicity at 10 µM was -1.24%.

Consider `NS(=O)(=O)NCc1cc(-c2ccco2)n(CC(F)(F)F)n1`, for which the cytotoxicity at 10 µM is -4.41%.

On to `CN1[C@@H](C(=O)NCC2CC2)C[C@H]2CN(Cc3cccc(C#N)c3)C[C@H]21`, for which the cytotoxicity at 10 µM is -8.22%.

Regarding `Cc1ccc(C)c2c1NC(=O)C2CC(=O)O` (stereo unspecified), the cytotoxicity at 10 µM was 28.4%.

For the compound `O=C(NC[C@H]1C[C@@H]2CCN1C[C@@H]2CN1CCCCC1)Nc1ccsc1`, the cytotoxicity at 10 µM is -1.31%.

Turning to `COc1ccc(NC(=O)C2CC2)cc1OCc1cccnc1`, the cytotoxicity at 10 µM was -50.5%.

`Cc1ccc(CCNC(=O)NCCCC(N)=O)c(C)c1`: the cytotoxicity at 10 µM came to 5.71%.

In the case of `CN(C)c1cc(CNC(=O)c2cnccn2)ccn1`, the cytotoxicity at 10 µM is -17.7%.

With `O=C(NC1CCN(C2CC2)CC1)c1cn(-c2ccc(Cl)cc2)nn1`, the cytotoxicity at 10 µM was -2.87%.

For the compound `Cc1ccc(OCC(=O)NC2CC2)nc1`, the cytotoxicity at 10 µM amounted to 4.06%.

Regarding `Cc1nc(-c2cn(CCN)nn2)n(-c2ccc3c(c2)CCC3)n1`, the cytotoxicity at 10 µM was determined as 2.86%.

As to `CN1CCN(C2CCN(CC(O)c3ccccc3F)CC2)C1=O` (stereo unspecified), the cytotoxicity at 10 µM was -0.275%.

Regarding `CCOc1ccnc(N2CCN(C(=O)CCc3ccncc3)CC2)n1`, the cytotoxicity at 10 µM was -0.662%.

Regarding `Cn1cc(CN2CCC3(CCCCN3S(C)(=O)=O)CC2)cn1`, the cytotoxicity at 10 µM is -76.9%.

On to `CC(C)c1ncc2c(n1)CN(Cc1nc(-c3ccccn3)no1)CC2`, for which the cytotoxicity at 10 µM came to 1.59%.

For the compound `CCCC1(NC(=O)C(c2ccccc2C)N(C)C)CC1` (stereo unspecified), the cytotoxicity at 10 µM is -40.4%.

On to `CCN(c1cc(C)cc(C)c1)S(=O)(=O)c1cc(C(=O)O)cs1`, for which the cytotoxicity at 10 µM was -1.92%.

For the compound `CS(=O)(=O)N1CCO[C@@H]2CN(C(=O)C3CCOC3)CC[C@@H]2C1` (stereo partly specified), the cytotoxicity at 10 µM was -108%.

As for `COCCNc1cc(-c2ccccc2CCN)c2cc[nH]c2n1`, the cytotoxicity at 10 µM amounted to 2.13%.

With `Cc1cccnc1NCCNC(=O)[C@H]1CNC[C@@H](C(=O)N2CCCC2)C1`, the cytotoxicity at 10 µM was -11.3%.

Regarding `Cc1cc(C)n(-c2ccnc(N3CCC(C(=O)N4CCCC4)CC3)n2)n1`, the cytotoxicity at 10 µM was -9.87%.

`CSc1ccc(NC(=O)NCC2CCCO2)cc1F` (stereo unspecified): the cytotoxicity at 10 µM was -7.81%.

In the case of `CCc1nc(CN2CCCN(C(=O)CCc3ccco3)CC2)cs1`, the cytotoxicity at 10 µM was determined as 1.42%.

As for `CC(C)=CCN1C[C@@H]2CC[C@H]1CN(CCC(=O)NCc1ccco1)C2`, the cytotoxicity at 10 µM is -3.08%.
